Experimental data published in ChEMBL document CHEMBL1153789, “The methoxylated flavones eupatorin and cirsiliol induce CYP1 enzyme expression in MCF7 cells” (J Nat Prod, 2009).
Calls of active or inactive are those of the source. The calls are words filed in the database; no cut-off is given here.

Columns and labels:
Assay type in all cases: functional, cell-based
MCF7 [1] = experiment: Antiproliferative activity in human MCF7 cells at 1.5 uM after 96 hrs by MTT assay
MCF7 [2] = experiment: Induction of CYP1B1 expression in human MCF7 cells at 10 nM after 24 hrs by 7-ethoxyresorufin-O-deethelase assay
Procedure, shortened: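 MCF7 cells were exposed for 24 h to 0.31, 0.625, 1.25 or 2.5 µM flavone, with 10 nM TCDD as positive control and 0.1% DMSO as negative control. CYP1 activity was read by 7-ethoxyresorufin-O-deethylation (EROD), which is mainly CYP1A1-selective, though CYP1B1 may contribute. The time course used 2.5 µM. Three replicates.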

MCF7 [3] = experiment: Induction of CYP1A1 expression in human MCF7 cells at 0.5 uM to 10 uM after 24 hrs by RT PCR and DNA electrophoresis
MCF7 [4] = experiment: Induction of CYP1A1 expression in human MCF7 cells at 2.5 uM after 24 hrs by RT PCR
Procedure, shortened: (§1)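 MCF7 cells treated 24 h (0, 1.25, 2.5, 5 µM; 10 nM TCDD reference); RT-PCR for CYP1A1, CYP1B1 and β-actin, primers per Döhr et al.; band intensities normalized to β-actin, semiquantitative; gels representative of three individual experiments.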

MCF7 [5] = experiment: Induction of CYP1B1 expression in human MCF7 cells at 5 uM after 24 hrs by RT PCR; procedure, shortened: as §1
MCF7 [6] = experiment: Induction of CYP1B1 expression in human MCF7 cells at 1.25 uM after 24 hrs by RT PCR; procedure, shortened: as §1
MCF7 [7] = experiment: Antiproliferative activity in human MCF7 cells after 96 hrs by MTT assay; conditions: MCF7, 96 h
MCF7 [8] = experiment: Induction of CYP1A1 expression in human MCF7 cells at 5 uM after 24 hrs by RT PCR; procedure, shortened: as §1
MCF7 [9] = experiment: Antiproliferative activity in human MCF7 cells after 96 hrs by MTT assay in presence of acacetin
MCF7 [10] = experiment: Induction of CYP1A1 expression in human MCF7 cells after 24 hrs by 7-ethoxyresorufin-O-deethelase assay
Procedure, shortened: (§2)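 EROD (7-ethoxyresorufin-O-deethylase) activity in MCF7 cells after 24 h exposure to 0.31, 0.625, 1.25, 2.5 µM flavone; 10 nM TCDD positive control, 0.1% DMSO negative control; three replicates. Read-out reflects mainly CYP1A1, with possible CYP1B1 contribution.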

MCF7 [11] = experiment: Induction of CYP1B1 expression in human MCF7 cells after 24 hrs by 7-ethoxyresorufin-O-deethelase assay; procedure, shortened: as §2

## COc1ccc(-c2cc(=O)c3c(O)cc(O)cc3o2)cc1
MCF7 [1]
  Activity: inactive

## Clc1cc2c(cc1Cl)Oc1cc(Cl)c(Cl)cc1O2
MCF7 [2]
  Activity: Active

## O=c1c(O)c(-c2ccc(O)c(O)c2)oc2cc(O)cc(O)c12
MCF7 [3]
  Activity: Active

## O=c1c(O)c(-c2ccc(O)cc2)oc2cc(O)cc(O)c12
MCF7 [3]
  Activity: inactive

## COc1cc2oc(-c3ccc(O)c(O)c3)cc(=O)c2c(O)c1OC [CIRSILIOL]
MCF7 [4]
  Activity: Active
MCF7 [5]
  Activity: Active
MCF7 [6]
  Activity: Active
MCF7 [7]
  IC25: 0.5 µM
  IC50: 8 µM
MCF7 [8]
  Activity: inactive
MCF7 [9]; MCF7, 96 h
  IC25: 5 µM
  IC50: 15 µM

## COc1ccc(-c2cc(=O)c3c(O)c(OC)c(OC)cc3o2)cc1O [EUPATORIN]
MCF7 [10]
  Activity: Dose-dependent effect
MCF7 [5]
  Activity: Active
MCF7 [11]
  Activity: Dose-dependent effect
MCF7 [7]
  IC50: 7 µM
MCF7 [8]
  Activity: Active
MCF7 [9]
  Activity: inactive
